Results from ChEMBL document CHEMBL1155027, “Synthesis and proteasome inhibition of glycyrrhetinic acid derivatives” (Bioorg Med Chem, 2008).
Active and inactive are the calls of the source. The calls are words filed in the database; no cut-off is given here. Residues, ends and D or L forms follow the SMILES beside them.

What was measured:
[1] = Inhibition of chymotrypsin-like activity of human 20S proteasome
[2] = Inhibition of caspase-like activity of human 20S proteasome
Summary of the method: (§1)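 Purified human 20S proteasome assayed with the activator PA28 (16 µg/ml) and fluorogenic substrates: Suc-Leu-Leu-Val-Tyr-AMC for chymotrypsin-like, Bz-VGR-AMC for trypsin-like, and (Z)-LLE-bNA for caspase-like activity. Fluorescence was read at 360/460 nm across a range of inhibitor concentrations. IC50 is the concentration that halves reaction velocity (ΔRFU/min), taken from a plot of velocity against log concentration.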

[3] = Inhibition of trypsin-like activity of human 20S proteasome; summary of the method: as §1
[4] = test system: MT4; assay: Inhibition of chymotrypsin-like activity of 20S proteasome in human MT4 cells at 0.25 uM after 3 hrs; type: cell-based
[5] = test system: MT4; assay: Inhibition of TNF-alpha-induced 20S proteasome degradation of IkappaBalpha in human MT4 cells at 1.6 uM after 3 hrs by Western blot analysis; type: cell-based
Summary of the method: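 MT4 cells pretreated with inhibitor 3 h, then TNFα 10 ng/ml for 30 min; cytosolic proteins resolved on 12% SDS-PAGE, transferred to nitrocellulose and Western blotted for IκBα, with β-actin as loading reference.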

Row | Structure (SMILES) | IC50 [1] [µM] | other results
1 | CC(C)CC(NC(=O)[C@@]1(C)CC[C@]2(C)CC[C@]3(C)C(=CC(=O)[C@@H]4[C@@]5(C)CC[C@H](O)C(C)(C)[C@@H]5CC[C@]43C)[C@@H]2C1)C(=O)O (stereo partly specified) | > 40 | –
2 | CC1(C)[C@@H](O)CC[C@]2(C)[C@H]3C(=O)C=C4[C@@H]5C[C@@](C)(C(=O)O)CC[C@]5(C)CC[C@@]4(C)[C@]3(C)CC[C@@H]12 [ENOXOLONE] | 22.3 | IC50 [2]: > 40 µM; IC50 [3]: > 40 µM
3 | CC(=O)N[C@@H](CSC(=O)C1([C@@H](O)C(C)C)NC(=O)[C@H](C)[C@@H]1O)C(=O)O (single isomer, unassigned) [LACTACYSTIN] | – | IC50 [2]: > 30 µM; IC50 [3]: > 30 µM
4 | CC1(C)[C@@H](OC(=O)CCC(=O)O)CC[C@]2(C)[C@H]3C(=O)C=C4[C@@H]5C[C@@](C)(C(=O)O)CC[C@]5(C)CC[C@@]4(C)[C@]3(C)CC[C@@H]12 [CARBENOXOLONE] | 2.63 | –
5 | CC(=O)O[C@H]1CC[C@]2(C)[C@H]3C(=O)C=C4[C@@H]5C[C@@](C)(C(=O)O)CC[C@]5(C)CC[C@@]4(C)[C@]3(C)CC[C@H]2C1(C)C [ACETOXOLONE] | > 40 | –
6 | CC(C)C(=O)O[C@H]1CC[C@]2(C)[C@H]3C(=O)C=C4[C@@H]5C[C@@](C)(C(=O)O)CC[C@]5(C)CC[C@@]4(C)[C@]3(C)CC[C@H]2C1(C)C | 1.92 | –
7 | CC(=O)Cc1ccc(OCC(=O)O[C@H]2CC[C@]3(C)[C@H]4C(=O)C=C5[C@@H]6C[C@@](C)(C(=O)O)CC[C@]6(C)CC[C@@]5(C)[C@]4(C)CC[C@H]3C2(C)C)cc1 | 2.27 | –
8 | CC1(C)[C@@H](OC(=O)COCC(=O)O)CC[C@]2(C)[C@H]3C(=O)C=C4[C@@H]5C[C@@](C)(C(=O)O)CC[C@]5(C)CC[C@@]4(C)[C@]3(C)CC[C@@H]12 | 1.93 | –
9 | CC1(C)[C@@H](OC(=O)C/C=C/CC(=O)O)CC[C@]2(C)[C@H]3C(=O)C=C4[C@@H]5C[C@@](C)(C(=O)O)CC[C@]5(C)CC[C@@]4(C)[C@]3(C)CC[C@@H]12 | 0.35 | IC50 [2]: 26.5 µM; IC50 [3]: 19.3 µM
10 | CC(C)(CC(=O)O)CC(=O)O[C@H]1CC[C@]2(C)[C@H]3C(=O)C=C4[C@@H]5C[C@@](C)(C(=O)O)CC[C@]5(C)CC[C@@]4(C)[C@]3(C)CC[C@H]2C1(C)C | 6.86 | –
11 | CSCC[C@@H](C=O)NC(=O)[C@H](CC(C)C)NC(=O)[C@H](CC(C)C)NC(C)=O (Ac-Leu-Leu-Met-aldehyde) | 5.25 | IC50 [2]: 22.5 µM; IC50 [3]: > 25 µM
12 | CC1(C)[C@@H](OC(=O)CCCCC(=O)O)CC[C@]2(C)[C@H]3C(=O)C=C4[C@@H]5C[C@@](C)(C(=O)O)CC[C@]5(C)CC[C@@]4(C)[C@]3(C)CC[C@@H]12 | 0.29 | IC50 [2]: 5.02 µM; IC50 [3]: 3.32 µM
13 | CCC(=O)O[C@H]1CC[C@]2(C)[C@H]3C(=O)C=C4[C@@H]5C[C@@](C)(C(=O)O)CC[C@]5(C)CC[C@@]4(C)[C@]3(C)CC[C@H]2C1(C)C | > 40 | –
14 | CC1(C)[C@@H](OC(=O)c2cccc(C(=O)O)c2)CC[C@]2(C)[C@H]3C(=O)C=C4[C@@H]5C[C@@](C)(C(=O)O)CC[C@]5(C)CC[C@@]4(C)[C@]3(C)CC[C@@H]12 | 0.22 | IC50 [2]: 3.56 µM; IC50 [3]: 2.91 µM; inhibition [4]: 50%; Activity [5]: Active
15 | CC1(C)[C@@H](OC(=O)c2ccc(C(=O)O)cc2)CC[C@]2(C)[C@H]3C(=O)C=C4[C@@H]5C[C@@](C)(C(=O)O)CC[C@]5(C)CC[C@@]4(C)[C@]3(C)CC[C@@H]12 | 0.31 | –
16 | CC1(C)[C@@H](OC(=O)c2ccccc2)CC[C@]2(C)[C@H]3C(=O)C=C4[C@@H]5C[C@@](C)(C(=O)O)CC[C@]5(C)CC[C@@]4(C)[C@]3(C)CC[C@@H]12 | 2.08 | –
17 | CC(C)(CC(=O)O[C@H]1CC[C@]2(C)[C@H]3C(=O)C=C4[C@@H]5C[C@@](C)(C(=O)O)CC[C@]5(C)CC[C@@]4(C)[C@]3(C)CC[C@H]2C1(C)C)C(=O)O | 0.87 | –
18 | CC1(C)[C@@H](OC(=O)Cc2ccc(CC(=O)O)cc2)CC[C@]2(C)[C@H]3C(=O)C=C4[C@@H]5C[C@@](C)(C(=O)O)CC[C@]5(C)CC[C@@]4(C)[C@]3(C)CC[C@@H]12 | 1.78 | –
19 | COC(=O)C(CC(C)C)NC(=O)[C@@]1(C)CC[C@]2(C)CC[C@]3(C)C(=CC(=O)[C@@H]4[C@@]5(C)CC[C@H](OC(C)=O)C(C)(C)[C@@H]5CC[C@]43C)[C@@H]2C1 (stereo partly specified) | > 40 | –
20 | CC1(C)[C@@H](OC(=O)Cc2cccc(CC(=O)O)c2)CC[C@]2(C)[C@H]3C(=O)C=C4[C@@H]5C[C@@](C)(C(=O)O)CC[C@]5(C)CC[C@@]4(C)[C@]3(C)CC[C@@H]12 | 1.05 | –
21 | CC(C(=O)O)C(C)C(=O)O[C@H]1CC[C@]2(C)[C@H]3C(=O)C=C4[C@@H]5C[C@@](C)(C(=O)O)CC[C@]5(C)CC[C@@]4(C)[C@]3(C)CC[C@H]2C1(C)C (stereo partly specified) | 8.7 | –
22 | CC1(C)[C@@H](OC(=O)CCCC(=O)O)CC[C@]2(C)[C@H]3C(=O)C=C4[C@@H]5C[C@@](C)(C(=O)O)CC[C@]5(C)CC[C@@]4(C)[C@]3(C)CC[C@@H]12 | 1.39 | –
23 | CC(C)CC(NC(=O)[C@@]1(C)CC[C@]2(C)CC[C@]3(C)C(=CC(=O)[C@@H]4[C@@]5(C)CC[C@H](OC(=O)CC(C)(C)C(=O)O)C(C)(C)[C@@H]5CC[C@]43C)[C@@H]2C1)C(=O)O (stereo partly specified) | 3.09 | –
